From ChEMBL document CHEMBL1136868, “Synthesis of phenylisothiourea derivatives as inhibitors of NO production in LPS activated macrophages” (Bioorg Med Chem Lett, 2009)
Blank lines part the entries; values can stand above or below the compound they belong to. Activity calls are given as the source filed them. The rule behind the calls is not given here.

Columns and labels:
RAW264.7 [1] = experiment: Antiinflammatory activity against LPS-stimulated mouse RAW264.7 cells assessed as inhibition of NO production at 20 uM after 20 hrs relative to control; assay type: functional; conditions: RAW264.7, 20 h
In short: (§1)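 RAW 264.7 cells plated at 1 × 10⁵ cells/mL in 10% FBS–DMEM and grown 24 h, then moved to 1% FBS medium. Cells were stimulated with LPS (1 µg/mL) with or without compound for 20 h. Nitrite accumulated in supernatant was read by Griess reagent (10 min, room temperature, A570). Inhibition is relative to LPS control, n = 3; IC50 given as mean ± SD of three experiments.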

RAW264.7 [2] = experiment: Antiinflammatory activity against LPS-stimulated mouse RAW264.7 cells assessed as inhibition of NO production at 50 uM after 20 hrs relative to control; assay type: functional; conditions: RAW264.7, 20 h; in short: as §1
RAW264.7 [3] = experiment: Antiinflammatory activity against LPS-stimulated mouse RAW264.7 cells assessed as inhibition of NO production at 5 uM after 20 hrs relative to control; assay type: functional; conditions: RAW264.7, 20 h; in short: as §1
RAW264.7 [4] = experiment: Antiinflammatory activity against LPS-stimulated mouse RAW264.7 cells assessed as inhibition of NO production after 20 hrs; assay type: functional, cell-based; conditions: RAW264.7, 20 h; in short: as §1
RAW264.7 [5] = experiment: Inhibition of iNOS protein expression in LPS-stimulated mouse RAW264.7 cells at 10 uM after 20 hrs by Western blot; assay type: functional, cell-based
In short: (§2)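 RAW 264.7 cells were exposed to compound for 20 h during LPS (1 µg/mL) activation, then washed and lysed. 20 µg lysate protein was run on 8% SDS-PAGE, blotted to PVDF and probed for iNOS and actin. iNOS band density was normalized to actin; mean ± SD of three independent densitometric analyses.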

RAW264.7 [6] = experiment: Suppression of LPS-induced NF-kappaB p65 subunit translocation into nucleus in mouse RAW264.7 cells assessed as p65 protein level at 10 uM after 30 mins pretreated 30 mins before LPS challenge by Western blot; assay type: functional, cell-based
In short: (§3)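 Macrophages were pretreated with compound for 30 min, then given LPS (1 µg/mL) for a further 30 min. Nuclear extracts were immunoblotted for p65, with levels normalized to PARP as the loading control.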

RAW264.7 [7] = experiment: Cytotoxicity against mouse RAW264.7 cells; assay type: cell-based
RAW264.7 [8] = experiment: Inhibition of iNOS mRNA expression in LPS-stimulated mouse RAW264.7 cells at 10 uM after 6 hrs by RT-PCR; assay type: functional, cell-based
In short: (§4)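 RAW 264.7 cells (1.8 × 10⁶ per 60 mm dish) were stimulated 6 h with LPS (1 µg/mL) with or without compound. Total RNA was extracted and 2 µg was reverse transcribed with random hexamers. PCR ran 25 cycles (94 °C, 55 °C, 72 °C, 30 s each), and products were resolved on 2% agarose. iNOS was normalized to β-actin; mean ± SD of three densitometric analyses.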

[9] = Peroxynitrite radical scavenging activity assessed as dihydrohodamine 123 product by cell free assay
In short: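 In a cell-free system, oxidation of dihydrorhodamine 123 by authentic peroxynitrite was monitored by fluorescence.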

RAW264.7 [10] = experiment: Inhibition of iNOS protein expression in LPS-stimulated mouse RAW264.7 cells at 5 uM after 20 hrs by Western blot; assay type: functional; conditions: RAW264.7, 20 h; in short: as §2
RAW264.7 [11] = experiment: Inhibition of iNOS mRNA expression in LPS-stimulated mouse RAW264.7 cells at 5 uM after 6 hrs by RT-PCR; assay type: functional, cell-based; in short: as §4
RAW264.7 [12] = experiment: Suppression of LPS-induced NF-kappaB p65 subunit translocation into nucleus in mouse RAW264.7 cells assessed as p65 protein level at 5 uM after 30 mins pretreated 30 mins before LPS challenge by Western blot; assay type: functional, cell-based; in short: as §3

Compound: CCN/C(=N/c1ccc(OCC)cc1)SC(C)C
inhibition at 20 µM (RAW264.7 [1]): < 10%
inhibition at 50 µM (RAW264.7 [2]): 22%

Compound: CCN/C(=N/c1ccc(Cl)cc1)SC(C)C
inhibition at 20 µM (RAW264.7 [1]): < 10%
inhibition at 50 µM (RAW264.7 [2]): 62%

Compound: CCN/C(=N/c1ccc(OCCn2c3ccccc3c3ccccc32)cc1)SCc1ccc(F)cc1
inhibition at 20 µM (RAW264.7 [1]): 36%
inhibition at 50 µM (RAW264.7 [2]): 40%

IC50 (RAW264.7 [4]): 11.2 µM
Compound: CCN/C(=N/c1ccc(-c2ccccc2)cc1)SC(C)C
inhibition at 5 µM (RAW264.7 [3]): 13%
inhibition at 20 µM (RAW264.7 [1]): 85%
inhibition at 50 µM (RAW264.7 [2]): 96%
iNOS protein expression inhibition (RAW264.7 [5]): Active
Activity (RAW264.7 [6]): Active
Activity (RAW264.7 [7]): Non-toxic

Compound: CS/C(N)=N\c1ccc(OCCn2c3ccccc3c3ccccc32)cc1
inhibition at 20 µM (RAW264.7 [1]): 22%
inhibition at 50 µM (RAW264.7 [2]): 24%

Compound: CCNC(=S)Nc1ccc(-c2ccccc2)cc1
inhibition at 20 µM (RAW264.7 [1]): < 10%
inhibition at 50 µM (RAW264.7 [2]): 23%

Compound: CCNC(=S)Nc1ccc(O)cc1
inhibition at 20 µM (RAW264.7 [1]): < 10%
inhibition at 50 µM (RAW264.7 [2]): 20%

Compound: CCN/C(=N/c1ccc(OCCn2c3ccccc3c3ccccc32)cc1)SCc1ccc(C(=O)OC)cc1
inhibition at 20 µM (RAW264.7 [1]): 14%
inhibition at 50 µM (RAW264.7 [2]): 17%

Compound: COc1cc(/C=C/C(=O)CC(=O)/C=C/c2ccc(O)c(OC)c2)ccc1O [CURCUMIN]
inhibition (RAW264.7 [8]): Active
Activity (RAW264.7 [6]): Active
Activity (RAW264.7 [7]): Non-toxic

Compound: CCS/C(N)=N\c1ccc(OCCn2c3ccccc3c3ccccc32)cc1
inhibition at 20 µM (RAW264.7 [1]): 32%
inhibition at 50 µM (RAW264.7 [2]): 64%

Compound: CCCc1ccc(NC(=S)NCC)cc1
inhibition at 20 µM (RAW264.7 [1]): < 10%
inhibition at 50 µM (RAW264.7 [2]): 23%

Compound: CCNC(=S)Nc1ccc(C)cc1
inhibition at 20 µM (RAW264.7 [1]): < 10%
inhibition at 50 µM (RAW264.7 [2]): 14%

Compound: CCNC(=S)Nc1ccc(Cl)cc1
inhibition at 20 µM (RAW264.7 [1]): < 10%
inhibition at 50 µM (RAW264.7 [2]): 11%

Compound: CCNC(=S)Nc1ccc(OCC)cc1
inhibition at 20 µM (RAW264.7 [1]): < 10%
inhibition at 50 µM (RAW264.7 [2]): 12%

IC50 (RAW264.7 [4]): 5.3 µM
Compound: CCN/C(=N/c1ccc(OCCn2c3ccccc3c3ccccc32)cc1)SCc1ccc(C(=O)O)cc1
inhibition at 5 µM (RAW264.7 [3]): 39%
inhibition at 20 µM (RAW264.7 [1]): 90%
inhibition at 50 µM (RAW264.7 [2]): 100%
iNOS protein expression inhibition (RAW264.7 [5]): Active
Activity (RAW264.7 [6]): Active
SC50 [9]: 14 µM
Activity (RAW264.7 [7]): Non-toxic

Compound: CCN/C(=N/c1ccc(OCCn2c3ccccc3c3ccccc32)cc1)SCc1ccccc1
inhibition at 20 µM (RAW264.7 [1]): 31%
inhibition at 50 µM (RAW264.7 [2]): 33%

Compound: CCCc1ccc(/N=C(/NCC)SC(C)C)cc1
inhibition at 20 µM (RAW264.7 [1]): < 10%
inhibition at 50 µM (RAW264.7 [2]): 71%

Compound: CC(C)S/C(N)=N\c1ccc(OCCn2c3ccccc3c3ccccc32)cc1
inhibition at 20 µM (RAW264.7 [1]): 22%
inhibition at 50 µM (RAW264.7 [2]): 30%

Compound: CCN/C(=N/c1ccc(C)cc1)SC(C)C
inhibition at 20 µM (RAW264.7 [1]): < 10%
inhibition at 50 µM (RAW264.7 [2]): 14%

IC50 (RAW264.7 [4]): 2.9 µM
Compound: CCN/C(=N/c1ccc(OCCn2c3ccccc3c3ccccc32)cc1)SC
inhibition at 20 µM (RAW264.7 [1]): 99%
inhibition at 50 µM (RAW264.7 [2]): 100%
iNOS protein expression inhibition (RAW264.7 [5]): Active
Activity (RAW264.7 [6]): Active
Activity (RAW264.7 [7]): Non-toxic

IC50 (RAW264.7 [4]): 1.3 µM
Compound: CCN/C(=N/c1ccc(OCCn2c3ccccc3c3ccccc32)cc1)SC(C)C
inhibition at 20 µM (RAW264.7 [1]): 48%
iNOS protein expression inhibition (RAW264.7 [5]): Active
inhibition at 5 µM (RAW264.7 [10]): 79%
inhibition (RAW264.7 [11]): Active
Activity (RAW264.7 [12]): Active
Activity (RAW264.7 [6]): Active
Activity (RAW264.7 [7]): Non-toxic
